Only a selection was taken, and hits are over-represented in it overall.
Cardio protect = cardioprotection against H2O2-induced cell death, primary screen, uHTS, H9c2 cells, ATPLite luminescence; H9c2 cardiomyocytes, H2O2 injury protection, 2 h; protection from H2O2 cell death, % at 20 µM; actives 0.63% (n = 360,000);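 active means compounds giving at least 50% protection of heart cells from peroxide-induced death in the single-dose screen, raw or plate-pattern-corrected value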;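 further: 0% = DMSO wells with peroxide and 100% = DMSO wells without peroxide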
CHOP UPR activ = activators of apoptotic CHOP UPR arm, primary screen, cell-based, CHO-CHOP luciferase reporter, luminescence, uHTS; activation, % at 10 µM; actives 0.34% (n = 330,000); AID 449763, 2010; UPR activation; percent of tunicamycin response over DMSO baseline;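 active means at 10 µM dose, activation of 40% or more, normalized to positive control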;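 further: 100% = tunicamycin at 10 µg/mL and 0% = DMSO alone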
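Assay system: CHO cells with stable CHOP pathway luciferase reporter; Buffer or medium: F12 plus 10% serum; Times: 16-18 h cell attachment, then 6 h compound exposure, 37 °C; Signal: luciferase luminescence; Read-out basis: percent activation relative to tunicamycin control; Control set: tunicamycin high control, DMSO low control.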
XBP1 UPR activ = activators of adaptive XBP1 UPR arm, primary screen, cell-based, CHO-XBP1 luciferase reporter, luminescence, uHTS. IRE1-XBP1 UPR activation; percent of tunicamycin response, DMSO as zero. activation, % at 20 µM. actives 0.33% (n = 330,000). AID 463104, 2010;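 active means versus positive control, 20 µM dose yields 30% or more activation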;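 further: 100% = tunicamycin at 10 µg/mL and 0% = DMSO only wells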
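incubation = overnight seeding at 37 °C, 6 h compound treatment at 37 °C | assay system = CHO-XBP1 cells stably carrying IRE1-XBP1-driven luciferase reporter | input = 1000 cells per well | detection = luciferase luminescence | dosing = single point, 20 µM final compound, 1% DMSO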
CHOP inh = inhibitors of CHOP promoter induction, primary screen, cell-based, unfolded protein response, luciferase reporter. CHO-K1 CHOP-promoter luciferase, tunicamycin-induced, 15-18 h. inhibition, % at 10 µM. actives 3.8% (n = 220,000);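 active means compounds that reduced the stress-induced luciferase reporter signal by more than about 70% of percent inhibition, limit read from the data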;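 further: 0% = tunicamycin plus vehicle and 100% = wells without tunicamycin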
iPSC survival up = enhancers of single-cell hiPSC survival, primary screen, ATPlite luminescence | survival enhancement, % at 20 µM | 100% = ROCK inhibitor wells, 0% = DMSO | AID 602274, 2012 | actives 0.044% (n = 360,000); in the data active means survival enhancement above about 18%;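 further: cells exposed to compounds for 16 hours before the ATP read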
An asterisk follows results filed as active.

Screening COC(=O)c1ccc(COc2ccc(/C=C(\C#N)c3nc4ccccc4[nH]3)cc2OC)o1 returned Cardio protect 70*, CHOP UPR activ 4, XBP1 UPR activ 8, CHOP inh 38 and iPSC survival up 1.
For Cc1ccccc1S(=O)(=O)NC(=O)C1(C)CCN1C(=O)CC(c1ccccc1)c1ccccc1 (stereo not given) the results were Cardio protect -1 and iPSC survival up 2.
`O=C(Nc1ccc2c(c1)OCO2)c1ccc2nc([C@@H]3O[C@H](CO)[C@H](O)[C@H](O)[C@H]3O)[nH]c2c1` gave Cardio protect 1 and iPSC survival up 0.
Screening CCCNC(=O)N(C)C[C@@H]1Oc2ncc(-c3ccncc3)cc2C(=O)N([C@H](C)CO)C[C@@H]1C returned Cardio protect 1 and iPSC survival up 1.
CCCN(CCC)c1nc2ccccc2nc1C(C#N)C(=O)OC(C)COC (stereo not given) was read as CHOP UPR activ -10, XBP1 UPR activ 2 and CHOP inh 87*.
For COc1ccc2c(c1)-c1c(ssc1=S)C(C)(C)N2 the results were Cardio protect -5, CHOP UPR activ -2, XBP1 UPR activ 5, CHOP inh 43 and iPSC survival up 6.
Nc1c(S(=O)(=O)c2cccs2)c2nc3ccccc3nc2n1/N=C/c1cccc(O)c1 was read as Cardio protect -4, CHOP UPR activ 18, XBP1 UPR activ 9, CHOP inh 89* and iPSC survival up -2.
Screening O=C1NC(=O)/C(=C\c2ccc(OCc3cccc([N+](=O)[O-])c3)cc2)N1 returned Cardio protect -3, CHOP UPR activ 4, XBP1 UPR activ 6, CHOP inh 76* and iPSC survival up -1.
`CC(OC(=O)CCc1nc2ccccc2c(=O)[nH]1)C(=O)c1ccc(C(C)(C)C)cc1` (stereo not given) gave Cardio protect -4, CHOP UPR activ 1, XBP1 UPR activ 3, CHOP inh 92* and iPSC survival up -1.
Screening CCc1c(C)nc2ncnn2c1NCCc1ccccc1 returned Cardio protect -15, CHOP UPR activ 2, XBP1 UPR activ 4, CHOP inh 41 and iPSC survival up 2.
`CN1CCN(C2CN(Cc3cn(Cc4ccccc4)nn3)S(=O)(=O)C2)CC1` (stereo not given) gave iPSC survival up 1.
Screening Cc1ccc(-c2nn(-c3ccccc3)cc2C(=O)N2CCN(c3ccccn3)CC2)cc1 returned Cardio protect -6, CHOP UPR activ 2, XBP1 UPR activ -5, CHOP inh -7 and iPSC survival up -1.
Screening Nc1ccn([C@@H]2O[C@H](C(=O)NCC(F)(F)F)[C@@H](O)[C@H]2O)c(=O)n1 returned Cardio protect 5 and iPSC survival up 0.
Screening S=c1[nH]nc(CSc2nc3ccccc3s2)n1C1CCCCC1 returned Cardio protect -3, CHOP UPR activ 2, XBP1 UPR activ -2, CHOP inh 87* and iPSC survival up 16.
For COc1cc(Cl)c(C)cc1NC(=O)CSc1ccc(C)cc1 the results were Cardio protect -11, CHOP UPR activ -2, XBP1 UPR activ 0, CHOP inh 74* and iPSC survival up 2.
COC(=O)C1=C(C)N=C2SC(C#N)=C(N)N2C1c1ccc(OCc2ccccc2)cc1 (stereo not given) was read as Cardio protect -1, CHOP UPR activ 1, XBP1 UPR activ 3, CHOP inh 88* and iPSC survival up -1.
`CCCCCCCCCC[n+]1cccc2c3ccccc3ccc21` gave Cardio protect -33, CHOP inh 106* and iPSC survival up -3.
Screening CC(C)(C)c1ccc(OCC(O)CNC(=O)c2ccccc2C(=O)O)cc1 (stereo not given) returned Cardio protect -6, CHOP UPR activ 3, XBP1 UPR activ -3 and iPSC survival up 2.
For CC(C)(C)c1nn(-c2ccccc2)c2[nH]c(=O)c(C=O)cc12 the results were Cardio protect 57*, CHOP UPR activ 1, XBP1 UPR activ -8 and iPSC survival up -1.
`O=C(C[C@H]1C(=O)N(Cc2ccccc2)C[C@@H]1Cc1ccccc1)Nc1ccc(Br)cc1` gave Cardio protect -12 and iPSC survival up -2.
For C[C@@H]1CN([C@@H](C)CO)C(=O)c2cc(C#CCN(C)C)cnc2O[C@H]1CN(C)Cc1ccc2c(c1)OCO2 the results were Cardio protect 11 and iPSC survival up -1.
Screening O=C(NCc1ccco1)C(c1ccncc1)N(C(=O)Cc1cccs1)c1ccccc1 (stereo not given) returned Cardio protect 4, CHOP UPR activ 2, XBP1 UPR activ -4, CHOP inh 10 and iPSC survival up 3.
O=C(O)c1ccc(CN2C[C@@H](CO)O[C@@H](n3cnc4c(NCc5ccc(F)cc5)ncnc43)C2)cc1 was read as Cardio protect -1 and iPSC survival up 2.
`O=C1C=CC(n2cc(F)c(=O)[nH]c2=O)O1` (stereo not given) gave Cardio protect 8 and iPSC survival up 1.
COc1ccc(C(=O)c2sc3nc(-c4ccccc4)ccc3c2N)cc1 was read as Cardio protect -6, CHOP UPR activ 0, XBP1 UPR activ -3, CHOP inh 78* and iPSC survival up -3.
`COc1cc(C(=O)Nc2nc(-c3cccs3)cs2)cc(OC)c1OC` gave Cardio protect 81*, CHOP UPR activ 8, XBP1 UPR activ 3, CHOP inh 13 and iPSC survival up 1.
For COc1ccc(-c2noc(Cc3ccccc3OC)n2)cc1 the results were Cardio protect 1, CHOP UPR activ -1, XBP1 UPR activ 2, CHOP inh 92* and iPSC survival up 2.
Screening COc1cc(NC(=O)c2cccc3c(-c4cnn(C)c4)coc23)cc(OC)c1OC returned Cardio protect 64* and iPSC survival up 0.
CCCCCCn1c(SCC(=O)Nc2cc(C)on2)nc2ccccc2c1=O was read as Cardio protect -5, CHOP UPR activ 5, XBP1 UPR activ -1, CHOP inh 75* and iPSC survival up 0.
COC(=O)c1ccccc1S(=O)(=O)N(Cc1ccco1)Cc1cc2cc(OC)ccc2[nH]c1=O was read as Cardio protect 59*, CHOP UPR activ -2, XBP1 UPR activ -3, CHOP inh 15 and iPSC survival up -2.
